Test system: U2OS
Experiment: Multiplex assay against U2OS
Type: toxicity, cell-based
Conditions: human
Procedure, shortened: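 Hoechst33342, BioTracker Green Microtubule Cytoskeleton Dye, MitoTracker Red and Annexin V Alexa Fluor 680 were added to live cells at seeding, and imaging on a CQ1 microscope at 37°C and 5% CO2 followed compound addition. Gating by CellPathfinder machine learning separated cells into Hoechst high-intensity objects or normal cells, then normal cells into healthy, pyknosed or fragmented nuclei, then pyknosed cells into mitotic or apoptotic. Per cents of healthy-nucleus cells are reported for the tubulin, mitochondrial-mass and membrane-permeability phenotypes.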

[1] = 12 h, 1 µM, compound concentration 1 uM, replicate 1
[2] = 12 h, 1 µM, compound concentration 1 uM, replicate 2
[3] = 12 h, 10 µM, compound concentration 10 uM, replicate 1
[4] = 12 h, 10 µM, compound concentration 10 uM, replicate 2
[5] = 24 h, 1 µM, compound concentration 1 uM, replicate 1
[6] = 24 h, 1 µM, compound concentration 1 uM, replicate 2
[7] = 24 h, 10 µM, compound concentration 10 uM, replicate 1
[8] = 24 h, 10 µM, compound concentration 10 uM, replicate 2
[9] = 48 h, 1 µM, compound concentration 1 uM, replicate 1
[10] = 48 h, 1 µM, compound concentration 1 uM, replicate 2
[11] = 48 h, 10 µM, compound concentration 10 uM, replicate 1
[12] = 48 h, 10 µM, compound concentration 10 uM, replicate 2

Cc1onc(-c2ccccc2Cl)c1C(=O)N(C)c1ccc(Cl)cc1
Population Apoptotic (%) [1]: 82%
Population Fragmented Nuclei (%) [1]: 26%
Population Healthy Nuclei (%) [1]: 67%
Population Hoechst High Intensity Objects (%) [1]: 0%
Population Membrane Permeable-Phenotype (%) [1]: 3%
Population Mitochondria Different-Phenotype (%) [1]: 2%
Population Mitotic Cells (%) [1]: 17%
Population Normal (%) [1]: 99%
Population Pyknosed Nuclei (%) [1]: 6%
Population Tubulin-Different-Phenotype (%) [1]: 1%
Total Cell Count [1]: 277
Population Apoptotic (%) [2]: 78%
Population Fragmented Nuclei (%) [2]: 10%
Population Healthy Nuclei (%) [2]: 79%
Population Hoechst High Intensity Objects (%) [2]: 1%
Population Membrane Permeable-Phenotype (%) [2]: 4%
Population Mitochondria Different-Phenotype (%) [2]: 1%
Population Mitotic Cells (%) [2]: 21%
Population Normal (%) [2]: 98%
Population Pyknosed Nuclei (%) [2]: 10%
Population Tubulin-Different-Phenotype (%) [2]: 3%
Total Cell Count [2]: 136
Population Apoptotic (%) [3]: 79%
Population Fragmented Nuclei (%) [3]: 28%
Population Healthy Nuclei (%) [3]: 58%
Population Hoechst High Intensity Objects (%) [3]: 4%
Population Membrane Permeable-Phenotype (%) [3]: 12%
Population Mitochondria Different-Phenotype (%) [3]: 5%
Population Mitotic Cells (%) [3]: 20%
Population Normal (%) [3]: 95%
Population Pyknosed Nuclei (%) [3]: 12%
Population Tubulin-Different-Phenotype (%) [3]: 5%
Total Cell Count [3]: 244
Population Apoptotic (%) [4]: 77%
Population Fragmented Nuclei (%) [4]: 24%
Population Healthy Nuclei (%) [4]: 56%
Population Hoechst High Intensity Objects (%) [4]: 0%
Population Membrane Permeable-Phenotype (%) [4]: 7%
Population Mitochondria Different-Phenotype (%) [4]: 6%
Population Mitotic Cells (%) [4]: 22%
Population Normal (%) [4]: 99%
Population Pyknosed Nuclei (%) [4]: 19%
Population Tubulin-Different-Phenotype (%) [4]: 4%
Total Cell Count [4]: 113
Population Apoptotic (%) [5]: 100%
Population Fragmented Nuclei (%) [5]: 23%
Population Healthy Nuclei (%) [5]: 70%
Population Hoechst High Intensity Objects (%) [5]: 0%
Population Membrane Permeable-Phenotype (%) [5]: 2%
Population Mitochondria Different-Phenotype (%) [5]: 2%
Population Mitotic Cells (%) [5]: 0%
Population Normal (%) [5]: 99%
Population Pyknosed Nuclei (%) [5]: 5%
Population Tubulin-Different-Phenotype (%) [5]: 0%
Total Cell Count [5]: 328
Population Apoptotic (%) [6]: 83%
Population Fragmented Nuclei (%) [6]: 11%
Population Healthy Nuclei (%) [6]: 81%
Population Hoechst High Intensity Objects (%) [6]: 1%
Population Membrane Permeable-Phenotype (%) [6]: 4%
Population Mitochondria Different-Phenotype (%) [6]: 5%
Population Mitotic Cells (%) [6]: 16%
Population Normal (%) [6]: 98%
Population Pyknosed Nuclei (%) [6]: 7%
Population Tubulin-Different-Phenotype (%) [6]: 2%
Total Cell Count [6]: 168
Population Apoptotic (%) [7]: 72%
Population Fragmented Nuclei (%) [7]: 26%
Population Healthy Nuclei (%) [7]: 62%
Population Hoechst High Intensity Objects (%) [7]: 3%
Population Membrane Permeable-Phenotype (%) [7]: 11%
Population Mitochondria Different-Phenotype (%) [7]: 6%
Population Mitotic Cells (%) [7]: 27%
Population Normal (%) [7]: 96%
Population Pyknosed Nuclei (%) [7]: 11%
Population Tubulin-Different-Phenotype (%) [7]: 4%
Total Cell Count [7]: 299
Population Apoptotic (%) [8]: 64%
Population Fragmented Nuclei (%) [8]: 20%
Population Healthy Nuclei (%) [8]: 66%
Population Membrane Permeable-Phenotype (%) [8]: 8%
Population Mitochondria Different-Phenotype (%) [8]: 7%
Population Mitotic Cells (%) [8]: 35%
Population Pyknosed Nuclei (%) [8]: 13%
Population Tubulin-Different-Phenotype (%) [8]: 7%
Total Cell Count [8]: 129
Population Apoptotic (%) [9]: 87%
Population Fragmented Nuclei (%) [9]: 16%
Population Healthy Nuclei (%) [9]: 75%
Population Hoechst High Intensity Objects (%) [9]: 2%
Population Membrane Permeable-Phenotype (%) [9]: 4%
Population Mitochondria Different-Phenotype (%) [9]: 3%
Population Mitotic Cells (%) [9]: 12%
Population Normal (%) [9]: 97%
Population Pyknosed Nuclei (%) [9]: 7%
Population Tubulin-Different-Phenotype (%) [9]: 2%
Total Cell Count [9]: 450
Population Apoptotic (%) [10]: 89%
Population Fragmented Nuclei (%) [10]: 12%
Population Hoechst High Intensity Objects (%) [10]: 1%
Population Membrane Permeable-Phenotype (%) [10]: 1%
Population Mitochondria Different-Phenotype (%) [10]: 2%
Population Mitotic Cells (%) [10]: 10%
Population Normal (%) [10]: 98%
Population Pyknosed Nuclei (%) [10]: 11%
Population Tubulin-Different-Phenotype (%) [10]: 1%
Total Cell Count [10]: 252
Population Apoptotic (%) [11]: 69%
Population Fragmented Nuclei (%) [11]: 22%
Population Healthy Nuclei (%) [11]: 67%
Population Hoechst High Intensity Objects (%) [11]: 3%
Population Membrane Permeable-Phenotype (%) [11]: 10%
Population Mitochondria Different-Phenotype (%) [11]: 5%
Population Mitotic Cells (%) [11]: 30%
Population Normal (%) [11]: 96%
Population Pyknosed Nuclei (%) [11]: 9%
Population Tubulin-Different-Phenotype (%) [11]: 4%
Total Cell Count [11]: 413
Population Apoptotic (%) [12]: 90%
Population Fragmented Nuclei (%) [12]: 23%
Population Healthy Nuclei (%) [12]: 65%
Population Hoechst High Intensity Objects (%) [12]: 2%
Population Membrane Permeable-Phenotype (%) [12]: 9%
Population Mitotic Cells (%) [12]: 10%
Population Normal (%) [12]: 97%
Population Pyknosed Nuclei (%) [12]: 11%
Population Tubulin-Different-Phenotype (%) [12]: 3%
Total Cell Count [12]: 182

Source: ChEMBL document CHEMBL5058577, “EUbOPEN Chemogenomics Library 2 (Multiplex)” (2022)
